Assay results from paper PMC10655067 (RSC Chemical Biology, 2020).
Entries after “also recorded” stand apart in the source; their conditions may differ.

What was measured:
TRPC4:C4 [1] = conditions: read-out: TRPC4:C4 IC50; cited from earlier work
TRPC5:C5 = conditions: read-out: TRPC5:C5 IC50; cited from earlier work
[2] = cited from earlier work
TRPC4-C1 = TRPC4-C1 (Homo sapiens, UniProt P48995+Q9UBN4); conditions: read-out: TRPC4-C1 IC50; 10 nM EA was used as activator; cited from earlier work
TRPC4:C4 [3] = target: T1, TRPC4:C4 (Homo sapiens, UniProt Q9UBN4); conditions: read-out: TRPC4:C4 IC50; 10 nM EA was used as activator; cited from earlier work
T1 sequence (Q9UBN4 1-893 isoform Q9UBN4-2): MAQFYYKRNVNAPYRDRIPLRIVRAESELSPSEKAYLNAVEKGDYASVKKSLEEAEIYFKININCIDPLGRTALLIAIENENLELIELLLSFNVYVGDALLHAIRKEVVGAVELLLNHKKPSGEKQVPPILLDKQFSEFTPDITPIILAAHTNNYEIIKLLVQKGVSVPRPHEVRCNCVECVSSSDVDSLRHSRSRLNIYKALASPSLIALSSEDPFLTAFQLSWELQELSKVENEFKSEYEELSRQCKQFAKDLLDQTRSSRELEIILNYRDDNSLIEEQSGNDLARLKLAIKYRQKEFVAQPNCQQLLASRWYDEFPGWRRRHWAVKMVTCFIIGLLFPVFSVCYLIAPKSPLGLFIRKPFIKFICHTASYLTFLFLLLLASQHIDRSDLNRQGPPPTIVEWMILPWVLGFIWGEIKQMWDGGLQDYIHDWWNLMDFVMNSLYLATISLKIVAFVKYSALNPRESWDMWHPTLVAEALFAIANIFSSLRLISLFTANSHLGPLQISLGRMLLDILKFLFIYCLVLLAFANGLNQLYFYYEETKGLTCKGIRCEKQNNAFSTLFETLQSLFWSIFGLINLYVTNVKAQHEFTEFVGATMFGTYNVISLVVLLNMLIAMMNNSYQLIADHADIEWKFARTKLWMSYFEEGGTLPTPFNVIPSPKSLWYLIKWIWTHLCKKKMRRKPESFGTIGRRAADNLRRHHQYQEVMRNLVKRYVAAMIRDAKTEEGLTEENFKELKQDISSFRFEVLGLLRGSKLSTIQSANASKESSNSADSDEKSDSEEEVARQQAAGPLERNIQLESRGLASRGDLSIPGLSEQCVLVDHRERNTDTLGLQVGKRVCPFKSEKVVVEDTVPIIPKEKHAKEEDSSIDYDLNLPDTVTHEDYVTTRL

TRPC5-SYFP2 = target: T2, TRPC5-SYFP2 (Homo sapiens, UniProt Q9UL62); experiment: Competition photoaffinity labelling; type: binding; conditions: Pico145 10 μM pre-treatment; 300 nM Pico145-DAAlk 5
T2 sequence (Q9UL62 1-973): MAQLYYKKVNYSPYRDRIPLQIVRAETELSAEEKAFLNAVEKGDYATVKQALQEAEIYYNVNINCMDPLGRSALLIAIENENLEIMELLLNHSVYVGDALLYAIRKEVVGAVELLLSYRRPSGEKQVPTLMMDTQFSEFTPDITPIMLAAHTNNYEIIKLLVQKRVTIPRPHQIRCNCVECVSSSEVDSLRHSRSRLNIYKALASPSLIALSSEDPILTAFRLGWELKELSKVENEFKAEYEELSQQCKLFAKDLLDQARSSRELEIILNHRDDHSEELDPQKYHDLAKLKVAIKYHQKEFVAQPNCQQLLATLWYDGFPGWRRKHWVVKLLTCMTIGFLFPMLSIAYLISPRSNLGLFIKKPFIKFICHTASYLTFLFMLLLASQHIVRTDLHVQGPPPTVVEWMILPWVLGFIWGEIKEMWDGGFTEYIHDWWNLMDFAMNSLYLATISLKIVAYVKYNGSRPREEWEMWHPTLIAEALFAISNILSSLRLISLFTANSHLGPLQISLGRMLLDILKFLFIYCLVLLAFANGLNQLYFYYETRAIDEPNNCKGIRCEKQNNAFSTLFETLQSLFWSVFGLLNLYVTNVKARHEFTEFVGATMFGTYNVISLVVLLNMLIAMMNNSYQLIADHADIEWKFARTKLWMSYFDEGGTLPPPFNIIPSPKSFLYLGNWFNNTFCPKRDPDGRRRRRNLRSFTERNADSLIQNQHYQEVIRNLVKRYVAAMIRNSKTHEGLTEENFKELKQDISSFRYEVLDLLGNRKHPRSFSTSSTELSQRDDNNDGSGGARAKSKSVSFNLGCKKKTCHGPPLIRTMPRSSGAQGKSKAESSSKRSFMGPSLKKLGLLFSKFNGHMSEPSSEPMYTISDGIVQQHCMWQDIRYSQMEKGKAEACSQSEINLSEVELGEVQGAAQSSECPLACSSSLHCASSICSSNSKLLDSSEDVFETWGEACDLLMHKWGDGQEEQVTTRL
Method in brief: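 Tetracycline-induced (1 μg ml−1, 24 h) cells in SBS pre-treated 30 min at 37 °C with test compound or DMSO, then 30 min at 37 °C with 300 nM diazirine-alkyne probe plus competitor. Streptavidin-HRP/anti-GFP blots; biotin/GFP densitometry versus probe-only control; n = 3; one-way ANOVA, Dunnett.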

TRPC4-C1, sequence (P48995 whole entry, one chain of several): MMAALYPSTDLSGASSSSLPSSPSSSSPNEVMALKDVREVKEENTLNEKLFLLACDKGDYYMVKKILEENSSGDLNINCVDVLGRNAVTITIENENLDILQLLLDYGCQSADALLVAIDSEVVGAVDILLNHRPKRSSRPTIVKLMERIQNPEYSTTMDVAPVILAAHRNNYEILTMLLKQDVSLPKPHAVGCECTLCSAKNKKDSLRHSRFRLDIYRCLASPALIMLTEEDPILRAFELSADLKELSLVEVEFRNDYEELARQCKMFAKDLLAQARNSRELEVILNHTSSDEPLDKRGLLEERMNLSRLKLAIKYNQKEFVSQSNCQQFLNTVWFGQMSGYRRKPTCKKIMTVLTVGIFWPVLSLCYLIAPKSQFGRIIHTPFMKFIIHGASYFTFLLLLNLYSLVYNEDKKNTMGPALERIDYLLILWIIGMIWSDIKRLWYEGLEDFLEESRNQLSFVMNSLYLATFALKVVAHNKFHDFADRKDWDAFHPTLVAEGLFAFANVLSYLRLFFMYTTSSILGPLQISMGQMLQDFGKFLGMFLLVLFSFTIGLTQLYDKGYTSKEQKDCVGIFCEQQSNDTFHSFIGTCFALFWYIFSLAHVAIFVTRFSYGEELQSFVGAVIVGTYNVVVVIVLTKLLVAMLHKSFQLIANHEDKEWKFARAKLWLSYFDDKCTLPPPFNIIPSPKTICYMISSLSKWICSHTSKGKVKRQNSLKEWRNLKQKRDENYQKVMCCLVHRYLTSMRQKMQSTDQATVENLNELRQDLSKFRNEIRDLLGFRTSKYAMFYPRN

Structure (SMILES): O=C1CN(c2cn[nH]c(=O)c2Cl)CCN1Cc1ccccc1C(F)(F)F [GFB-8438]
- IC50 (TRPC4:C4 [1]): 290 nM
- IC50 (TRPC5:C5): 180 to 280 nM

Structure (SMILES): Cn1c(=O)n(CCCO)c(=O)c2c1nc(Oc1cccc(OC(F)(F)F)c1)n2Cc1ccc(Cl)cc1 [Pico145 1]
- Oral bioavailability [2]: orally bioavailable
- IC50 (TRPC4-C1): 0.03 nM
- IC50 (TRPC4:C4 [3]): 0.35 nM
- Effect on TRPC5 photoaffinity labelling with Pico145-DAAlk 5 (TRPC5-SYFP2): inhibition of TRPC5 labelling; also recorded: inhibits photoaffinity labelling
